For 1 compound, selectivity ratio and IC50 results are on record in ChEMBL document CHEMBL2034860, “Cytotoxic heterocyclic triterpenoids derived from betulin and betulinic acid” (Bioorg Med Chem, 2012).

A short description of data set [1]: Therapeutic index, ratio of IC50 for human BJ cells to IC50 for human K562 cells. It is filed as cell-based. Conditions: BJ cells versus K562 cells, read-out: Ratio IC50.
Data set [2] in a line: Therapeutic index, ratio of IC50 for human BJ cells to IC50 for human CCRF-CEM cells. The class given is cell-based. Conditions: BJ cells versus CCRF-CEM cells, read-out: Ratio IC50.
Data set [3] relates to CCRF-CEM. Briefly: Cytotoxicity against human CCRF-CEM cells after 72 hrs by MTT assay. It is filed as functional, cell-based. (Formazan colour is commonly taken as a measure of viable cells.)
Data set [4] deals with CCRF-CEM. Briefly: Cytotoxicity against human daunorubicine resistant CEM cells after 72 hrs by MTT assay. The class given is functional, cell-based. The essentials: (§1)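 Cells seeded at 2500–30,000 per well according to cell type and pre-incubated 24 h at 37 °C, 5% CO2. Four-fold dilutions of compounds dissolved in 10% DMSO were added at time zero, in quadruplicate, then incubated 72 h. MTT was added for a further 1–4 h and formazan dissolved in 10% aq SDS (pH 5.5) overnight at 37 °C. OD was read at 540 nm. Survival was taken as % of mean control OD, and IC50 was read from dose-response curves.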

For data set [5], the system named is A549. Briefly: Cytotoxicity against human A549 cells after 72 hrs by MTT assay. It is filed as functional, cell-based. Particulars: A549, 72 h. In a few lines: as §1
Data set [6] has as its system K562. Briefly: Cytotoxicity against human K562 cells after 72 hrs by MTT assay. Conditions: K562, 72 h. The class given is functional, cell-based. In a few lines: as §1
For data set [7], the system named is K562. Briefly: Cytotoxicity against human paclitaxel resistant K562 cells after 72 hrs by MTT assay. The class given is functional, cell-based. Conditions: K562, 72 h. The essentials:
as §1

In data set [8] the test system is HCT-116. Description: Cytotoxicity against human HCT116 cells after 72 hrs by MTT assay. The class given is functional, cell-based. Conditions: HCT-116, 72 h. The essentials:
as §1

The test system of data set [9] is HCT-116. Briefly: Cytotoxicity against human p53-deficient HCT116 cells after 72 hrs by MTT assay. The class given is functional, cell-based. Conditions: HCT-116, 72 h. The essentials:
as §1

Data set [10] deals with BJ. Description: Cytotoxicity against human BJ cells after 72 hrs by MTT assay. The class given is cell-based. In a few lines:
as §1

Data set [11] relates to MRC5. Briefly: Cytotoxicity against human MRC5 cells after 72 hrs by MTT assay. Conditions: MRC5, 72 h. It is filed as cell-based. The essentials: as §1
Data set [12] is described as follows: Therapeutic index, ratio of IC50 for human BJ cells to IC50 for paclitaxel-resistant human K562 cells. It is filed as cell-based. Conditions: BJ cells versus paclitaxel-resistant K562 cells, read-out: Ratio IC50.
Data set [13] is described as follows: Therapeutic index, ratio of IC50 for human MRC5 cells to IC50 for human CCRF-CEM cells. The class given is cell-based. Particulars: MRC5 cells versus CCRF-CEM cells, read-out: Ratio IC50.

For the compound `CC(C)[C@@H]1CC[C@]2(C(=O)O)CC[C@]3(C)[C@H](CC[C@@H]4[C@@]5(C)CC(Br)C(=O)C(C)(C)[C@@H]5CC[C@]43C)[C@@H]12` (mixture of isomers), the selectivity ratio in data set [1], in data set [2], in [12] and in [13] was > 10 each time. For the same compound, the IC50 (commonly the concentration needed to halve the response being measured) came out at 1 µM in data set [3]; 11.4 µM in data set [4]; 11.9 µM in data set [5]; 1.6 µM in data set [6]; 1.7 µM in data set [7]; 4.3 µM in data set [8]. The values for the IC50 in data set [9], in data set [10] and in data set [11] were 4.1 µM, 17.8 µM and 14.6 µM, respectively.
